Published values of several laboratories.
≈ marks a conversion by molar mass, not a printed value.
Organism: Nakaseomyces glabratus

| SMILES | effect on | technique | strain | time | quantity | value |
| --- | --- | --- | --- | --- | --- | --- |
| CCCCCCOc1c(OC)cc(NC(C)CCCN)c2nc(C(C)(C)C)cc(C)c12 (stereo not shown) | microbial killing | – | ATCC90030 | – | MFC | 20 µg/mL (≈ 46.5 µM) |
| CCCCCCCCCCCCCCN1CCN(CC(O)(Cn2cncn2)c2ccc(F)cc2F)CC1 (stereo not shown) | microbial growth | broth dilution | ATCC2001 | 48 h | MIC | > 31.3 µg/mL |
| CCCCCOc1c(OC)cc(NC(C)CCCNC(=O)C(N)CCCNC(=N)N)c2nc(C(C)(C)C)ccc12 (stereo not shown) | microbial killing | – | ATCC90030 | – | MFC | 20 µg/mL (≈ 35.9 µM) |
| CCOC(=O)c1nc2ccccc2c(=O)n1Cc1cn(-c2ccc(Cl)cc2)nn1 | microbial growth | broth dilution | ATCC90030 | 24 h | IC50 | 195 µg/mL (≈ 476 µM) |
| CCCCCCOc1c(OC)cc(NC(C)CCCNC(=O)C(N)Cc2cnc[nH]2)c2nc(C(C)(C)C)ccc12 (stereo not shown) | microbial growth | broth dilution | ATCC90030 | – | MIC | 20 µg/mL (≈ 36.2 µM) |
| OC(Cn1cncn1)(Cn1cncn1)c1ccc(F)cc1F | microbial growth | broth dilution | ATCC90030 | 24 h | IC50 | 7.8 µg/mL (≈ 25.5 µM) |
| CN1CCNCC1 | microbial growth | broth dilution | ATCC2001 | 48 h | MIC | > 31.3 µg/mL |
| CCOC(=O)c1nc2ccccc2c(=O)n1Cc1cn(-c2ccccc2Cl)nn1 | microbial growth | broth dilution | ATCC90030 | 24 h | IC50 | 183 µg/mL (≈ 447 µM) |
| C#CCCCCCCCCC=CCC(O)CC(O)CO (stereo not shown) | microbial growth | broth dilution | ATCC90030 | – | IC50 | > 8 µg/mL |
| OC(CN1CCOCC1)(Cn1cncn1)c1ccc(F)cc1F (stereo not shown) | microbial growth | broth dilution | ATCC2001 | 48 h | MIC | 31.3 µg/mL (≈ 96.5 µM) |
| CCCCCCOc1c(OC)cc(NC(C)CCCN)c2nc(C(C)(C)C)ccc12 (stereo not shown) | microbial growth | broth dilution | ATCC90030 | – | MIC | 20 µg/mL (≈ 48.1 µM) |
| CCCCCCCCN1CCNCC1 | microbial growth | broth dilution | ATCC2001 | 48 h | MIC | > 31.3 µg/mL |
| OC(Cn1cncn1)(Cn1cncn1)c1ccc(F)cc1F | microbial killing | – | ATCC2001 | – | MFC | > 64 µg/mL |
| CCOC(=O)c1nc2ccccc2c(=O)n1Cc1cn(-c2cccc(Cl)c2)nn1 | microbial growth | broth dilution | ATCC90030 | 24 h | IC50 | 58.2 µg/mL (≈ 142 µM) |
| COc1cc(C(C)(C)C#Cc2c(C)nc(N)nc2N)cc(OC)c1OC | microbial growth | resazurin | – | – | MIC | 178 µg/mL (≈ 499 µM) |
| CCOC(=O)c1nc2ccccc2c(=O)n1Cc1cn(-c2ccccc2F)nn1 | microbial growth | broth dilution | ATCC90030 | 24 h | IC50 | 245 µg/mL (≈ 622 µM) |
| CCCCCCCCCCCCN1CCN(CC(O)(Cn2cncn2)c2ccc(Cl)cc2Cl)CC1 (stereo not shown) | microbial growth | broth dilution | ATCC2001 | 48 h | MIC | 0.975 µg/mL (≈ 1.86 µM) |
| O=C(O)c1nc2ccccc2c(=O)n1Cc1cn(-c2ccccc2[N+](=O)[O-])nn1 | microbial growth | broth dilution | ATCC90030 | 24 h | IC50 | 487 µg/mL (≈ 1240 µM) |
| CCCCCCCOc1c(OC)cc(NC(C)CCCN)c2nc(C(C)(C)C)cc(C)c12 (stereo not shown) | microbial growth | broth dilution | ATCC90030 | – | MIC | 5 µg/mL (≈ 11.3 µM) |
